Experimental data as given in BindingDB's records for doi:10.1021/jm020269o (The Pennsylvania State University, 2003).

Key:
[1] = biological target: T1, Bifunctional epoxide hydrolase 2 (Homo sapiens, UniProt P34913); test: Inhibitory activity against human soluble epoxide hydrolase
T1 sequence (P34913 whole entry): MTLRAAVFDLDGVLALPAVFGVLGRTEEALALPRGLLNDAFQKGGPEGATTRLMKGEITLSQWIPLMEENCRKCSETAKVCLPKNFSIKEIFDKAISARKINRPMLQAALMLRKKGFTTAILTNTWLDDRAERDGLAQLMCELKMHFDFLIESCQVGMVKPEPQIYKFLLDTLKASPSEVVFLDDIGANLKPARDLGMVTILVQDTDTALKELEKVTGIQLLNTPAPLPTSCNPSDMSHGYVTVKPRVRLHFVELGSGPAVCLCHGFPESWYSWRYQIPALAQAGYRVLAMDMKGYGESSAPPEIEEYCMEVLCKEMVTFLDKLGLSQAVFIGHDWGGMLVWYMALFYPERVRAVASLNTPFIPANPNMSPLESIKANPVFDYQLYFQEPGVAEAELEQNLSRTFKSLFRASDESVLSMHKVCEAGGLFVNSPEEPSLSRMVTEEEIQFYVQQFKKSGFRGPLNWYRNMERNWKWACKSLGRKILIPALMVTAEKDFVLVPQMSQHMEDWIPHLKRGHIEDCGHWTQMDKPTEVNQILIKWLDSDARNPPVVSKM
In short: (§1)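 Recombinant sEH (human HsEH or mouse MsEH) was expressed in baculovirus, affinity-purified to at least 97% purity, and had no detectable esterase or glutathione transferase activity. Enzyme (HsEH 0.20 µM, MsEH 0.10 µM) was preincubated with inhibitor for 5 min at 30 °C in pH 7.4 sodium phosphate buffer. Racemic 4-nitrophenyl-trans-2,3-epoxy-3-phenylpropyl carbonate (40 µM) was then added. 4-Nitrophenolate was read at 405 nm over 1 min. Assays were run in triplicate, with inhibitor up to 500 µM. IC50 came from regression of at least five points.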

[2] = biological target: T2, Bifunctional epoxide hydrolase 2 (Mus musculus, UniProt P34914); test: Inhibitory activity against murine soluble epoxide hydrolase; in short: as §1
T2 sequence (P34914 whole entry): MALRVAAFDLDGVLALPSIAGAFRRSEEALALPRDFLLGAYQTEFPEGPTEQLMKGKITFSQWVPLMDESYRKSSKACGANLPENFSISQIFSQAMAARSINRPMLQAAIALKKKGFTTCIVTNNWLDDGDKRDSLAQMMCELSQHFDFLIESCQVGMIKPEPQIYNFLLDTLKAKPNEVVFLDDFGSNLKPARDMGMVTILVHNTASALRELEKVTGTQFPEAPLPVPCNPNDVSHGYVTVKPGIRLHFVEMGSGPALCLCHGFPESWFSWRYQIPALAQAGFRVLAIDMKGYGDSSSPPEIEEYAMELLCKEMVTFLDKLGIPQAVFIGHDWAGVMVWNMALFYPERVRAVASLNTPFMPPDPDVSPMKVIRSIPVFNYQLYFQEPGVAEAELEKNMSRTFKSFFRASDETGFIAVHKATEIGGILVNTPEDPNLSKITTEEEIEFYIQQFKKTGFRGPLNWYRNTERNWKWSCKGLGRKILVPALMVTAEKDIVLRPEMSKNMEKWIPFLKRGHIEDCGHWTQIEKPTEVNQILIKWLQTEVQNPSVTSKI

Row | Structure (SMILES) | IC50 [1] [µM] | IC50 [2] [µM]
1 | CCCCCCNC(=O)NC [1-Hexyl-3-methyl-urea] |  | 224
2 | CN(C(=O)NC1CCCCC1)c1ccccc1 [3-Cyclohexyl-1-methyl-1-phenyl-urea] | 129 | 195
3 | CC(C)(C)OC(=O)CNC(=O)NC1CCCCC1 [(3-Cyclohexyl-ureido)-acetic acid tert-butyl ester] | 19 | 4.37
4 | O=C(Nc1ccc(Cl)c(Cl)c1)Nc1ccc(Cl)c(Cl)c1 [US8815951, 299] | 0.257 | 

Results, then the molecule that gave them:

Row | IC50 [1] [µM] | IC50 [2] [µM] | Structure (SMILES)
5 | 0.549 | 0.1 | CCCCCCCCCCCCNC(=O)NC1CCCC1 [1-Cyclopentyl-3-dodecyl-urea]
6 | 229 | 0.129 | CCCCCCCCCCCCNC(=O)NCC(C)(C)C(C)(C)C [1-Dodecyl-3-(2,2,3,3-tetramethyl-butyl)-urea]
